# Data from ChEMBL document CHEMBL1142952, “Design, synthesis, and activity of 2-imidazol-1-ylpyrimidine derived inducible nitric oxide synthase dimerization inhibitors” (J Med Chem, 2007).
# Calls of active or inactive are those of the source. The rule behind the calls is not given here.
# Experiments:
# [1] = Inhibition of vaccinia virus system-induced human NOS expressed in BSC1 cells; format: cell-based; conditions: bsc-1
# [2] = molecular target: Nitric oxide synthase, inducible (Rattus norvegicus) (UniProt Q06518); assay: Activity against rat cerebellum iNOS upto 1 uM
# Nitric oxide synthase, inducible (Rattus norvegicus), sequence (Q06518 whole entry): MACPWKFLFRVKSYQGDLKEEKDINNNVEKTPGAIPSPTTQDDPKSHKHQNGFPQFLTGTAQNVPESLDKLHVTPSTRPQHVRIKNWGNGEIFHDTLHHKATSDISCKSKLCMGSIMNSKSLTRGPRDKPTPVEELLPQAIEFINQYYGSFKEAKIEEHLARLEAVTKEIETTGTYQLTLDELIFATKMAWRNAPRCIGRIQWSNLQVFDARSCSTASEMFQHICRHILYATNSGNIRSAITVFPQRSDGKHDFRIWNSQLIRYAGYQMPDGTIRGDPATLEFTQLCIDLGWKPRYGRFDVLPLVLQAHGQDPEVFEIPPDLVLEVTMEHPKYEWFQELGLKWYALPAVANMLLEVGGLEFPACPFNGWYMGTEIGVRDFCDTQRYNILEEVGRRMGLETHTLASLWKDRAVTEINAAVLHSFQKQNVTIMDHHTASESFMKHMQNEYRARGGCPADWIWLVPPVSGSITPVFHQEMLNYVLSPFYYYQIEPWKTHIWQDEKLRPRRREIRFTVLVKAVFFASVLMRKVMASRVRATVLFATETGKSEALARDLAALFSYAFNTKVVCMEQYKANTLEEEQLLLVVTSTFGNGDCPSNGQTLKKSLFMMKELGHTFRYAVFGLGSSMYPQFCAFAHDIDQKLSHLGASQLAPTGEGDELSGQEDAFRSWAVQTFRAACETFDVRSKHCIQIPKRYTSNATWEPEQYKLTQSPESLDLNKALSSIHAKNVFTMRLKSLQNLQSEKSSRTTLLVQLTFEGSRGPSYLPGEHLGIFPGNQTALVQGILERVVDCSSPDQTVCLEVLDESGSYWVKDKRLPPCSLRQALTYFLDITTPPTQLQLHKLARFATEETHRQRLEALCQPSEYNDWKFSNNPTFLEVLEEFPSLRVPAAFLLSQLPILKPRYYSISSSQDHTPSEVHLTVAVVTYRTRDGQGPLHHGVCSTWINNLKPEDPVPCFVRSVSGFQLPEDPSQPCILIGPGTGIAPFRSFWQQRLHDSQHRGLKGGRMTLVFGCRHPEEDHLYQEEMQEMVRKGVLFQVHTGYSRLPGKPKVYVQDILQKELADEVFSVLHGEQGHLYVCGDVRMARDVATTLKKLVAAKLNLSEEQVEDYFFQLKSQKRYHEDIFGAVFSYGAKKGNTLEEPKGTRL
# BSC-1 [3] = assay: Selectivity ratio, IC50 for ecNOS/IC50 for iNOS using vaccinia virus-induced system in BSC1 cells; format: cell-based; conditions: Homo sapiens
# How it was run: (§1)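 For each compound, the IC50 against bcNOS (b/i) or ecNOS (e/i) is divided by the iNOS IC50 from the same BSC-1 vaccinia system.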
# BSC-1 [4] = assay: Selectivity ratio, IC50 for bcNOS/IC50 for iNOS using vaccinia virus-induced system in BSC1 cells; format: cell-based; conditions: Homo sapiens; how it was run: as §1
# [5] = molecular target: Nitric oxide synthase, inducible (Homo sapiens, UniProt P35228); assay: Inhibition of cytokine-induced iNOS expressed in human A172 cells assessed as inhibition of NO formation; format: cell-based, A 172
# Nitric oxide synthase, inducible, sequence (P35228 whole entry): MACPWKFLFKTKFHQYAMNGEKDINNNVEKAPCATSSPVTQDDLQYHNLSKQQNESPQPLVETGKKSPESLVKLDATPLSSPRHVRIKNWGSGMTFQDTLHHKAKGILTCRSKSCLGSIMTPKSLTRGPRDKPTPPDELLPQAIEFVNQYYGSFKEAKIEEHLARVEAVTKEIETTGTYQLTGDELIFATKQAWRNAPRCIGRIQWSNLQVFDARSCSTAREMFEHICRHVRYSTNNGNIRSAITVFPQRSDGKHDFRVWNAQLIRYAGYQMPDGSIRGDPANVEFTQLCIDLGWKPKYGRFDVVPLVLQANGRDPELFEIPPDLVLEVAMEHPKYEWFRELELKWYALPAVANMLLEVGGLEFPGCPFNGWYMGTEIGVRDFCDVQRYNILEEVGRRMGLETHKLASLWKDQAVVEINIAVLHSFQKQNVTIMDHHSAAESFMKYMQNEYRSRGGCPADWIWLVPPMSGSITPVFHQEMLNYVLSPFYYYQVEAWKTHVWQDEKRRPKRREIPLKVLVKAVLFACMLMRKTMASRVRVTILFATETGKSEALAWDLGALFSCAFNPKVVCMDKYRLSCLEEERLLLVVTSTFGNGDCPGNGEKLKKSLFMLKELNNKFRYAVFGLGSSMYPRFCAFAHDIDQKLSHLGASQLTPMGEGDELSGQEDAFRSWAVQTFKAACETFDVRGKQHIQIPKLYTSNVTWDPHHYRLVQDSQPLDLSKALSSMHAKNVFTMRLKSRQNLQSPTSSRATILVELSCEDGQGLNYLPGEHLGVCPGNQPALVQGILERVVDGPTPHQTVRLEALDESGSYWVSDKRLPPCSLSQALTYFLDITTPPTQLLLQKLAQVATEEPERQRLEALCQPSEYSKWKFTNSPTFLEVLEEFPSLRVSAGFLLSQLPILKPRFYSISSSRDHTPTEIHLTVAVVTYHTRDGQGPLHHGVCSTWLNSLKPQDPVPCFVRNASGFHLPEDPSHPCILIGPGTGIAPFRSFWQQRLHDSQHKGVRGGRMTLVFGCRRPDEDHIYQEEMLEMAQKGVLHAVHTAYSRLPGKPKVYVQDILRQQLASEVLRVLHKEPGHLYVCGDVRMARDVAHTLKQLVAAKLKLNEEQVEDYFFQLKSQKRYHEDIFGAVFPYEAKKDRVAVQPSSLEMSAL
SMILES,IC50 [1] [nM],Activity [2],Ratio IC50 (BSC-1 [3]),Ratio IC50 (BSC-1 [4]),IC50 [5] [nM]
Cc1cc(N2CCCCC2CC(=O)NCc2ccc3c(c2)OCO3)nc(-n2ccnc2)n1 (stereo not given),16,inactive,1200,5,4.1
O=C(CC1CCCCN1c1cc(-n2ccnc2)ncn1)NCc1ccc2c(c1)OCO2 (stereo not given),100,inactive,> 1000,19,10
CC(=O)N1CCN(c2cc(C)nc(-n3ccnc3)n2)CC1CC(=O)NCc1ccc2c(c1)OCO2 (stereo not given),340,inactive,> 320,> 32,8.5
O=C(CC1CCCCN1c1ccnc(-n2ccnc2)n1)NCc1ccc([N+](=O)[O-])cc1 (stereo not given),940,inactive,74,> 10,168
COc1ccccc1CNC(=O)CC1CCCCN1c1ccnc(-n2ccnc2)n1 (stereo not given),500,inactive,,,
O=C(CC1CN(Cc2cccc3ccccc23)CCN1c1ccnc(-n2ccnc2)n1)NCc1ccc2c(c1)OCO2 (stereo not given),120,inactive,40,7,69
O=C(CC1CCCCN1c1ccnc(-n2ccnc2)n1)NC(c1ccccc1)c1ccccc1 (stereo not given),,inactive,,,
CN1CCN(c2ccnc(-n3ccnc3)n2)C(CC(=O)NCc2ccc3c(c2)OCO3)C1 (stereo not given),11,inactive,1300,2,0.48
O=C(CC1CCCCN1c1ccnc(-n2ccnc2)n1)NCc1ccc(Cl)cc1 (stereo not given),160,inactive,,,
O=C(CC1CN(Cc2ccco2)CCN1c1ccnc(-n2ccnc2)n1)NCc1ccc2c(c1)OCO2 (stereo not given),13,inactive,1100,2,0.58
CNC(=O)CC1CCCCN1c1ccnc(-n2ccnc2)n1 (stereo not given),,inactive,,,> 100
O=C(CC1CCCCN1c1cc(-c2ccccc2)nc(-n2ccnc2)n1)NCc1ccc2c(c1)OCO2 (stereo not given),450,inactive,36,4,67
Cc1cc(N2CCN(C)C(CC(=O)NCc3ccc4c(c3)OCO4)C2)nc(-n2ccnc2)n1 (stereo not given),340,inactive,> 350,72,12
COC(=O)N1CCN(c2cc(C)nc(-n3ccnc3)n2)CC1CC(=O)NCc1ccc2c(c1)OCO2 (stereo not given),420,inactive,> 200,50,5.4
CS(=O)(=O)N1CCN(c2ccnc(-n3ccnc3)n2)C(CC(=O)NCc2ccc3c(c2)OCO3)C1 (stereo not given),74,inactive,> 1000,12,0.7
Cc1cc(N2CCN(Cc3ccccc3)C(CC(=O)NCc3ccc4c(c3)OCO4)C2)nc(-n2ccnc2)n1 (stereo not given),160,inactive,350,130,25
O=C(CC1CCCCN1c1ccnc(-n2ccnc2)n1)NCc1ccccn1 (stereo not given),,inactive,,,
O=C(CC1CN(Cc2ccccc2)CCN1c1ccnc(-n2ccnc2)n1)NCc1ccc2c(c1)OCO2 (stereo not given),13,inactive,770,7,1
CNC(=O)N1CCN(c2ccnc(-n3ccnc3)n2)C(CC(=O)NCc2ccc3c(c2)OCO3)C1 (stereo not given),450,inactive,> 250,4,1
CCOC(=O)CN1CCN(c2ccnc(-n3ccnc3)n2)C(CC(=O)NCc2ccc3c(c2)OCO3)C1 (stereo not given),4.9,inactive,1700,5,0.93
CN(C)c1ccc(CNC(=O)CC2CCCCN2c2ccnc(-n3ccnc3)n2)cc1 (stereo not given),245,inactive,86,29,66
Cc1cc(N2CCN(C(=O)C(C)C)[C@@H](CC(=O)NCc3ccc4c(c3)OCO4)C2)nc(-n2ccnc2)n1,> 1000,inactive,,,300
CC(C)CCN1CCN(c2ccnc(-n3ccnc3)n2)C(CC(=O)NCc2ccc3c(c2)OCO3)C1 (stereo not given),10,inactive,1000,6,1
COc1cc(CNC(=O)CC2CCCCN2c2ccnc(-n3ccnc3)n2)cc(OC)c1OC (stereo not given),,inactive,,,> 100
O=C(CC1CCCCN1c1ccnc(-n2ccnc2)n1)NCc1ccc(OC(F)(F)F)cc1 (stereo not given),140,inactive,220,5,19
O=C(CC1CN(C(=O)c2ccccc2)CCN1c1ccnc(-n2ccnc2)n1)NCc1ccc2c(c1)OCO2 (stereo not given),85,inactive,220,4,0.5
COc1cccc(CNC(=O)CC2CCCCN2c2ccnc(-n3ccnc3)n2)c1 (stereo not given),230,inactive,> 430,4,3.7

SMILES,IC50 [1] [nM],Activity [2],Ratio IC50 (BSC-1 [3]),Ratio IC50 (BSC-1 [4]),IC50 [5] [nM]
O=C(CC1CCCCN1c1ccnc(-n2ccnc2)n1)Nc1ccc2c(c1)OCO2 (stereo not given),,inactive,,,> 100
Nc1ccc(CNC(=O)CC2CCCCN2c2ccnc(-n3ccnc3)n2)cc1 (stereo not given),850,inactive,,,
O=C(CC1CCCCN1c1cc(-n2ccnc2)nc(-n2ccnc2)n1)NCc1ccc2c(c1)OCO2 (stereo not given),515,inactive,130,13,35
COc1ccc(CCNC(=O)CC2CCCCN2c2ccnc(-n3ccnc3)n2)cc1 (stereo not given),42,inactive,> 1000,8,3.5
O=C(CC1CCCCN1c1cc(Cl)nc(-n2ccnc2)n1)NCc1ccc2c(c1)OCO2 (stereo not given),9,inactive,1100,5,0.49
O=C(CC1CCCCN1c1ccnc(-n2ccnc2)n1)NCc1ccco1 (stereo not given),260,inactive,140,13,63
CN(Cc1ccccc1)C(=O)CC1CCCCN1c1ccnc(-n2ccnc2)n1 (stereo not given),,inactive,,,
COc1ccc(CNC(=O)CC2CCCCN2c2ccnc(-n3ccnc3)n2)cc1OC (stereo not given),110,inactive,,,
O=C(CC1CN(S(=O)(=O)c2ccccc2)CCN1c1ccnc(-n2ccnc2)n1)NCc1ccc2c(c1)OCO2 (stereo not given),34,inactive,1100,9,2.7
O=C(CC1CCCCN1c1cccc(-n2ccnc2)c1)NCc1ccc2c(c1)OCO2 (stereo not given),,inactive,,,77
COc1ccc(CNC(=O)CC2CCCCN2c2ccnc(-n3ccnc3)n2)cc1 (stereo not given),23,inactive,,,
Cc1cc(N2CCN(S(C)(=O)=O)C(CC(=O)NCc3ccc4c(c3)OCO4)C2)nc(-n2ccnc2)n1 (stereo not given),> 1000,inactive,,,12
O=C(CC1CN(c2cccc(F)n2)CCN1c1ccnc(-n2ccnc2)n1)NCc1ccc2c(c1)OCO2 (stereo not given),10,inactive,850,6,0.28
O=C(CC1CCCCN1c1ccnc(-n2ccnc2)n1)NCc1ccc2c(c1)OCO2 (stereo not given),7,inactive,520,5,0.5
O=C(CC1CCCCCN1c1ccnc(-n2ccnc2)n1)NCc1ccc2c(c1)OCO2 (stereo not given),,inactive,,,2
Cc1ccc(CNC(=O)CC2CCCCN2c2ccnc(-n3ccnc3)n2)cc1 (stereo not given),274,inactive,,,
COC(=O)N1CCN(c2ccnc(-n3ccnc3)n2)[C@H](CC(=O)NCc2ccc3c(c2)OCO3)C1,> 1000,inactive,,,34
Cc1cc(N2CCNC(CC(=O)NCc3ccc4c(c3)OCO4)C2)nc(-n2ccnc2)n1 (stereo not given),> 1000,inactive,,,100
NS(=O)(=O)c1ccc(CNC(=O)CC2CCCCN2c2ccnc(-n3ccnc3)n2)cc1 (stereo not given),> 330,inactive,,,
CN(C)c1cccc2c(S(=O)(=O)N3CCN(c4ccnc(-n5ccnc5)n4)C(CC(=O)NCc4ccc5c(c4)OCO5)C3)cccc12 (stereo not given),,inactive,,,1.1
N#Cc1ccc(CNC(=O)CC2CCCCN2c2ccnc(-n3ccnc3)n2)cc1 (stereo not given),> 1000,inactive,,,
CS(=O)(=O)c1ccc(CNC(=O)CC2CCCCN2c2ccnc(-n3ccnc3)n2)cc1 (stereo not given),940,inactive,,,
CS(=O)(=O)Nc1ccc(CNC(=O)CC2CCCCN2c2ccnc(-n3ccnc3)n2)cc1 (stereo not given),> 1000,inactive,,,
O=C(CC1COCCN1c1ccnc(-n2ccnc2)n1)NCc1ccc2c(c1)OCO2 (stereo not given),,inactive,,,0.5
O=C(CC1CCCCN1c1ccnc(-n2ccnc2)n1)NCc1ccccc1 (stereo not given),440,inactive,,,
Cc1cc(N2CCC[C@H]2C(=O)NCCc2ccc3c(c2)OCO3)nc(-n2ccnc2)n1,,inactive,,,6400
COc1ccc(NC(=O)CC2CCCCN2c2ccnc(-n3ccnc3)n2)cc1OC (stereo not given),1800,inactive,,,
